Experimental data taken from paper PMC6319658 (Journal of natural products, 2018).

Columns and labels:
[1] = system: B-Raf; assay: Raf kinase catalytic activity assay; format: biochemical; conditions: 10 μM compound; data not shown
[2] = system: Colo205 cells that harbor the V600E B-Raf mutation; assay: Western blot analysis of ERK signaling cascade proteins in Colo205 cells; format: cell-based, human; conditions: for total protein levels of B-Raf, C-Raf, and MEK / ERK protein levels: 18 h treatment
[3] = system: MEK; assay: MEK1 kinase activity assay; format: biochemical; conditions: 10 μM compound; data not shown
[4] = system: cells; conditions: cited from earlier work
[5] = system: 60 human tumor cell lines; assay: NCI-60 cell line screening assay; format: cell-based; conditions: for growth suppression of cell lines that harbor the B-Raf V600E mutation: Colo205 colon, MALM-3M, SK-MEL-5, MDA-MB-435 melanoma cell lines; for pattern of cytotoxicity at the GI50 level: NCI-60 screen
Outline: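 Test compounds were submitted as DMSO solutions to the NCI-60 screen for cytotoxicity across 60 human tumor cell lines. The response patterns were analysed with bioinformatics tools on the public CellMiner site.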

[6] = system: ERK; assay: ERK kinase catalytic activity assay; format: biochemical; conditions: data not shown
[7] = system: C-Raf; assay: Raf kinase catalytic activity assay; format: biochemical; conditions: 10 μM compound; data not shown
[8] = system: SUMO conjugation enzymatic cascade; format: biochemical; conditions: read-out: IC50, inhibition of SUMOylation of a substrate peptide; in vitro electrophoretic mobility shift assay

SMILES | inhibition of kinase catalytic activity of B-Raf [1] | inhibition of kinase catalytic activity of MEK [3] | inhibition of kinase catalytic activity of ERK [6] | inhibition of kinase catalytic activity of C-Raf [7] | IC50 [8] [µM] | total protein levels of B-Raf, C-Raf, and MEK ([2]; 1 μM) | ERK protein levels ([2]; 10 μM) | total protein levels of B-Raf, C-Raf, and MEK ([2]; 10 μM) | reactive oxygen species (ROS) in cells [4] | growth suppression of cell lines that harbor the B-Raf V600E mutation [5] | pattern of cytotoxicity at the GI50 level [5] | phosphorylation (activation) of MEK and ERK ([2]; 1 μM) | phosphorylation of MEK and subsequent activation of ERK ([2]; positive control) | total protein concentrations in the pathway ([2]; positive control)
CSC1=C(N)C(=O)c2[nH]cc(CO)c2C1=N [Compound 1, macrophilone A] | no reduction in kinase activity | no reduction in kinase activity | no reduction in kinase activity | no reduction in kinase activity | – | effective at reducing these proteins | no corresponding loss | striking reductions | increase in reactive oxygen species | most potent | selective cytotoxicity | – | – | –
CN(C)CCOc1ccc(-c2nc(-c3ccc4c(c3)CC/C4=N\O)c(-c3ccncc3)[nH]2)cc1 [SB-590885, reference compound] | – | – | – | – | – | – | – | – | – | – | – | – | blocked phosphorylation of MEK | no significant impact

The next lines start with results.

inhibition of kinase catalytic activity of B-Raf [1] | inhibition of kinase catalytic activity of MEK [3] | inhibition of kinase catalytic activity of ERK [6] | inhibition of kinase catalytic activity of C-Raf [7] | IC50 [8] [µM] | SMILES | total protein levels of B-Raf, C-Raf, and MEK ([2]; 1 μM) | ERK protein levels ([2]; 10 μM) | total protein levels of B-Raf, C-Raf, and MEK ([2]; 10 μM) | reactive oxygen species (ROS) in cells [4] | growth suppression of cell lines that harbor the B-Raf V600E mutation [5] | pattern of cytotoxicity at the GI50 level [5] | phosphorylation (activation) of MEK and ERK ([2]; 1 μM) | phosphorylation of MEK and subsequent activation of ERK ([2]; positive control) | total protein concentrations in the pathway ([2]; positive control)
no reduction in kinase activity | no reduction in kinase activity | no reduction in kinase activity | no reduction in kinase activity | – | N=C1C2=C(NCCS2)C(=O)c2[nH]cc(CO)c21 [Compound 3, macrophilone C] | – | no corresponding loss | striking reductions | – | most potent | selective cytotoxicity | increased phosphorylation | – | –
no reduction in kinase activity | no reduction in kinase activity | no reduction in kinase activity | no reduction in kinase activity | – | N=C1C2=C(NCC[S+]2[O-])C(=O)c2[nH]cc(CO)c21 (stereo not drawn) [Compound 4, macrophilone D] | – | no corresponding loss | striking reductions | – | – | selective cytotoxicity | increased phosphorylation | – | –
– | – | – | – | > 100 | O=C1C2=C(SCCN2)C2=NCCc3c[nH]c1c32 [Compound 6, macrophilone F] | – | – | – | – | – | – | – | – | –
